# Source: ChEMBL document CHEMBL4689842, “EUbOPEN Chemogenomics Library wave 1” (2021)
# Tested on: Fibroblast
# Assay: Multiplex assay against human fibroblast
# Assay type: toxicity, cell-based
# Method in brief: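 Hoechst33342, BioTracker Green Microtubule Cytoskeleton Dye, MitoTracker Red and Annexin V Alexa Fluor 680 were added to live cells at seeding, and imaging on a CQ1 microscope at 37°C and 5% CO2 followed compound addition. Gating by CellPathfinder machine learning separated cells into Hoechst high-intensity objects or normal cells, then normal cells into healthy, pyknosed or fragmented nuclei, then pyknosed cells into mitotic or apoptotic. Per cents of healthy-nucleus cells are reported for the tubulin, mitochondrial-mass and membrane-permeability phenotypes.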
# [1] = 12 h, 1 µM, compound concentration 1 uM, replicate 1
# [2] = 12 h, 1 µM, compound concentration 1 uM, replicate 2
# [3] = 12 h, 10 µM, compound concentration 10 uM, replicate 1
# [4] = 12 h, 10 µM, compound concentration 10 uM, replicate 2
# [5] = 24 h, 1 µM, compound concentration 1 uM, replicate 1
# [6] = 24 h, 1 µM, compound concentration 1 uM, replicate 2
# [7] = 24 h, 10 µM, compound concentration 10 uM, replicate 1
# [8] = 24 h, 10 µM, compound concentration 10 uM, replicate 2
# [9] = 48 h, 1 µM, compound concentration 1 uM, replicate 1
# [10] = 48 h, 1 µM, compound concentration 1 uM, replicate 2
# [11] = 48 h, 10 µM, compound concentration 10 uM, replicate 1
# [12] = 48 h, 10 µM, compound concentration 10 uM, replicate 2
compound,measurement,setting,value
CN1CCCC(n2nc(Cc3ccc(Cl)cc3)c3ccccc3c2=O)CC1.Cl (stereo not given) [AZELASTINE HYDROCHLORIDE],Population Apoptotic (%),[1],47%
same,Population Fragmented Nuclei (%),[1],25%
same,Population Healthy Nuclei (%),[1],50%
same,Population Hoechst High Intensity Objects (%),[1],11%
same,Population Membrane Permeable-Phenotype (%),[1],26%
same,Population Mitochondria Different-Phenotype (%),[1],9%
same,Population Mitotic Cells (%),[1],52%
same,Population Normal (%),[1],88%
same,Population Pyknosed Nuclei (%),[1],23%
same,Population Tubulin-Different-Phenotype (%),[1],65%
same,Total Cell Count,[1],92
same,Population Apoptotic (%),[2],25%
same,Population Fragmented Nuclei (%),[2],6%
same,Population Healthy Nuclei (%),[2],84%
same,Population Membrane Permeable-Phenotype (%),[2],7%
same,Population Mitochondria Different-Phenotype (%),[2],57%
same,Population Mitotic Cells (%),[2],75%
same,Population Pyknosed Nuclei (%),[2],8%
same,Population Tubulin-Different-Phenotype (%),[2],68%
same,Total Cell Count,[2],51
same,Population Apoptotic (%),[3],74%
same,Population Fragmented Nuclei (%),[3],26%
same,Population Healthy Nuclei (%),[3],38%
same,Population Hoechst High Intensity Objects (%),[3],18%
same,Population Membrane Permeable-Phenotype (%),[3],13%
same,Population Mitochondria Different-Phenotype (%),[3],55%
same,Population Mitotic Cells (%),[3],25%
same,Population Normal (%),[3],81%
same,Population Pyknosed Nuclei (%),[3],34%
same,Population Tubulin-Different-Phenotype (%),[3],93%
same,Total Cell Count,[3],138
same,Population Apoptotic (%),[4],57%
same,Population Fragmented Nuclei (%),[4],14%
same,Population Healthy Nuclei (%),[4],70%
same,Population Hoechst High Intensity Objects (%),[4],4%
same,Population Membrane Permeable-Phenotype (%),[4],84%
same,Population Mitochondria Different-Phenotype (%),[4],98%
same,Population Mitotic Cells (%),[4],42%
same,Population Normal (%),[4],95%
same,Population Pyknosed Nuclei (%),[4],15%
same,Population Tubulin-Different-Phenotype (%),[4],100%
same,Total Cell Count,[4],96
same,Population Apoptotic (%),[5],40%
same,Population Fragmented Nuclei (%),[5],31%
same,Population Healthy Nuclei (%),[5],42%
same,Population Hoechst High Intensity Objects (%),[5],10%
same,Population Membrane Permeable-Phenotype (%),[5],36%
same,Population Mitochondria Different-Phenotype (%),[5],11%
same,Population Mitotic Cells (%),[5],59%
same,Population Normal (%),[5],89%
same,Population Pyknosed Nuclei (%),[5],25%
same,Population Tubulin-Different-Phenotype (%),[5],66%
same,Total Cell Count,[5],95
same,Population Apoptotic (%),[6],50%
same,Population Fragmented Nuclei (%),[6],7%
same,Population Healthy Nuclei (%),[6],76%
same,Population Hoechst High Intensity Objects (%),[6],8%
same,Population Membrane Permeable-Phenotype (%),[6],10%
same,Population Mitochondria Different-Phenotype (%),[6],57%
same,Population Mitotic Cells (%),[6],50%
same,Population Normal (%),[6],91%
same,Population Pyknosed Nuclei (%),[6],15%
same,Population Tubulin-Different-Phenotype (%),[6],50%
same,Total Cell Count,[6],57
same,Population Apoptotic (%),[7],84%
same,Population Fragmented Nuclei (%),[7],32%
same,Population Healthy Nuclei (%),[7],53%
same,Population Hoechst High Intensity Objects (%),[7],18%
same,Population Membrane Permeable-Phenotype (%),[7],17%
same,Population Mitochondria Different-Phenotype (%),[7],62%
same,Population Mitotic Cells (%),[7],15%
same,Population Normal (%),[7],81%
same,Population Pyknosed Nuclei (%),[7],14%
same,Population Tubulin-Different-Phenotype (%),[7],90%
same,Total Cell Count,[7],161
same,Population Apoptotic (%),[8],95%
same,Population Fragmented Nuclei (%),[8],16%
same,Population Healthy Nuclei (%),[8],58%
same,Population Hoechst High Intensity Objects (%),[8],4%
same,Population Membrane Permeable-Phenotype (%),[8],98%
same,Population Mitochondria Different-Phenotype (%),[8],100%
same,Population Mitotic Cells (%),[8],4%
same,Population Normal (%),[8],95%
same,Population Pyknosed Nuclei (%),[8],25%
same,Population Tubulin-Different-Phenotype (%),[8],100%
same,Total Cell Count,[8],96
same,Population Apoptotic (%),[9],58%
same,Population Fragmented Nuclei (%),[9],38%
same,Population Healthy Nuclei (%),[9],41%
same,Population Hoechst High Intensity Objects (%),[9],11%
same,Population Membrane Permeable-Phenotype (%),[9],28%
same,Population Mitochondria Different-Phenotype (%),[9],11%
same,Population Mitotic Cells (%),[9],41%
same,Population Normal (%),[9],88%
same,Population Pyknosed Nuclei (%),[9],20%
same,Population Tubulin-Different-Phenotype (%),[9],54%
same,Total Cell Count,[9],95
same,Population Apoptotic (%),[10],75%
same,Population Fragmented Nuclei (%),[10],31%
same,Population Healthy Nuclei (%),[10],61%
same,Population Hoechst High Intensity Objects (%),[10],8%
same,Population Membrane Permeable-Phenotype (%),[10],10%
same,Population Mitochondria Different-Phenotype (%),[10],1%
same,Population Mitotic Cells (%),[10],25%
same,Population Normal (%),[10],91%
same,Population Pyknosed Nuclei (%),[10],7%
same,Population Tubulin-Different-Phenotype (%),[10],73%
same,Total Cell Count,[10],123
same,Population Apoptotic (%),[11],90%
same,Population Fragmented Nuclei (%),[11],40%
same,Population Healthy Nuclei (%),[11],52%
same,Population Hoechst High Intensity Objects (%),[11],30%
same,Population Membrane Permeable-Phenotype (%),[11],13%
same,Population Mitochondria Different-Phenotype (%),[11],34%
same,Population Mitotic Cells (%),[11],10%
same,Population Normal (%),[11],69%
same,Population Pyknosed Nuclei (%),[11],6%
same,Population Tubulin-Different-Phenotype (%),[11],84%
same,Total Cell Count,[11],207
same,Population Apoptotic (%),[12],66%
same,Population Fragmented Nuclei (%),[12],38%
same,Population Healthy Nuclei (%),[12],57%
same,Population Hoechst High Intensity Objects (%),[12],25%
same,Population Membrane Permeable-Phenotype (%),[12],22%
same,Population Mitochondria Different-Phenotype (%),[12],39%
same,Population Mitotic Cells (%),[12],33%
same,Population Normal (%),[12],74%
same,Population Pyknosed Nuclei (%),[12],3%
same,Population Tubulin-Different-Phenotype (%),[12],88%
same,Total Cell Count,[12],253
